“And” between values parts separate entries of the source, which are not always exact repeats. Equal entries are not always repeated. Where two headings read alike, the source gives them in different places.
Experiments:
HIV-1 NL4-3 [1] = conditions: read-out: anti-HIV-1 activity in cell culture EC50; MAGI cells; cited from earlier work
HIV-1 NL4-3 [2] = test: In vitro anti-HIV-1 NL4-3 antiviral assay in MAGI cells; assay type: cell-based; conditions: HIV-1 NL4-3, MAGI cells, mean of three determinations; for EC50: read-out: EC50 (SD), concentration for 50% inhibition of virus replication; for EC90: read-out: EC90 (SD), concentration for 90% reduction of virus replication
How it was run: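 MAGI cells carrying an LTR–β-galactosidase reporter were infected with HIV-1 in the presence of test compound. Infection and Tat expression drive the reporter through the HIV-1 LTR. Cells were lysed 6 days after infection, and β-galactosidase activity was read by chemiluminescence. Values are the mean of three determinations.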

MAGI cells = test: Compound toxicity in MAGI cells by MTS dye reduction; assay type: cell-based
[3] = Stability in pooled, mixed-gender human liver microsomes; assay type: in vitro ADME
How it was run: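 Test compound incubated with 0.5 mg/mL microsomal protein in 100 mM potassium phosphate (pH 7.4), with 5 mM MgCl₂, 5 mM G-6-P, 0.5 U/mL G-6-P-DH and 2 mM NADPH. Mixtures were preincubated 3 min at 37 °C, started with NADPH and run 60 min. Aliquots taken at 0, 15, 30, 45 and 60 min were quenched in ice-cold acetonitrile and centrifuged. Supernatant analysed by reversed-phase HPLC-UV at 360 nm. Mean of three determinations, S.D.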

CYP 3A4 = CYP 3A4 (Homo sapiens, UniProt P08684); test: CYP 3A4 substrate activity in pooled human liver microsomes; assay type: in vitro ADME; conditions: relative to control (100%)
CYP 3A4, sequence (P08684 whole entry): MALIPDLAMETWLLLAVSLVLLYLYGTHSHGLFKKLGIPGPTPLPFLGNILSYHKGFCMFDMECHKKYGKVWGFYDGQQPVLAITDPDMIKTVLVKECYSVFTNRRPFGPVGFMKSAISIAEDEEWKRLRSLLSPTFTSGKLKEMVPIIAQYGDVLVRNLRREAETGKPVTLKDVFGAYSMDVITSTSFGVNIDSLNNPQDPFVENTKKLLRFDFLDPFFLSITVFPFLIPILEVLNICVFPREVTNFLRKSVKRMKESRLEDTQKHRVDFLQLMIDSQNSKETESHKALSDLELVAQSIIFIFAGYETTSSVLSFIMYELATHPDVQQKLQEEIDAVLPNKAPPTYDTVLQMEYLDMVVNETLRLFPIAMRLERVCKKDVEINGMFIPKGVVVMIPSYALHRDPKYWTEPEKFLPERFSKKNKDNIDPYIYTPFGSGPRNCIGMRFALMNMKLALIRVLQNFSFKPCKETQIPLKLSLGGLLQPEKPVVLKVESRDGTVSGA

CYP 2D6 = CYP 2D6 (Homo sapiens, UniProt P10635); test: CYP 2D6 substrate activity in pooled human liver microsomes; assay type: in vitro ADME; conditions: for Substrate Activity % ±S.D.: dextromethorphan 200 µM, relative to control (100%)
CYP 2D6, sequence (P10635 whole entry): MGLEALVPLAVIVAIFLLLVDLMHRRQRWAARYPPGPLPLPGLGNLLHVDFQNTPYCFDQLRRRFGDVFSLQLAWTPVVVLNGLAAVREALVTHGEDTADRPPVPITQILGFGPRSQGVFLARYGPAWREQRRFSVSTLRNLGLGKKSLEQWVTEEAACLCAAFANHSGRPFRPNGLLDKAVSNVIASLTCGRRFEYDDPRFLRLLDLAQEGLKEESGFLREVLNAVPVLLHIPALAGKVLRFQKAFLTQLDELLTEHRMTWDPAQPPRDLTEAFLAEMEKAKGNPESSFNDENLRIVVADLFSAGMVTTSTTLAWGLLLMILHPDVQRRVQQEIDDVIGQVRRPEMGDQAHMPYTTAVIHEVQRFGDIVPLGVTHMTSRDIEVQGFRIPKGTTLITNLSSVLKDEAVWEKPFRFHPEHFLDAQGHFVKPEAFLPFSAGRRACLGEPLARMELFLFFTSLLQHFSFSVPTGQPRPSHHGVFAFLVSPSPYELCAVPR
How it was run: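 Pooled human liver microsomes incubated with the probe substrate and a range of test compound concentrations in 100 mM potassium phosphate (pH 7.4) with 5 mM MgCl₂. Mixtures were preincubated 3 min at 37 °C, then started with NADPH (final 2 mM). Substrate and metabolite were quantified by reversed-phase HPLC-UV: CYP3A4, testosterone/6β-hydroxytestosterone at 254 nm; CYP2D6, dextromethorphan/dextrorphan at 278 nm. Mean of three determinations, S.D.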

## O=C(O)C(=O)C=C(O)c1cc(Cc2ccc(F)cc2F)cn(Cc2ccccc2F)c1=O [compound 1, 4-(5-(2,4-difluorobenzyl)-1-(2-fluorobenzyl)-2-oxo-1,2-dihydropyridin-3-yl)-4-hydroxy-2-oxobut-3-enoic acid]
HIV-1 NL4-3 [1]
  EC50: 0.5 µM

## (1R,2R)-4-(5-(2,4-difluorobenzyl)-1-(2-fluorobenzyl)-2-oxo-1,2-dihydropyridin-3-yl)-4-hydroxy-N-(2-hydroxycyclopentyl)but-3-enamide [compound 4]
HIV-1 NL4-3 [2]
  EC50: 0.0422 µM
  EC90: 0.871 µM
MAGI cells
  CC50: 137 µM

## (1S,2S)-4-(5-(2,4-difluorobenzyl)-1-(2-fluorobenzyl)-2-oxo-1,2-dihydropyridin-3-yl)-4-hydroxy-N-(2-hydroxycyclopentyl)but-3-enamide [compound 3]
HIV-1 NL4-3 [2]
  EC50: 0.025 µM and 0.0251 µM
  EC90: 0.415 µM
MAGI cells; read-out: CC50, concentration to reduce cell viability by 50%, MAGI cells, MTS dye reduction
  CC50: 40.4 µM
[3]
  stability in pooled human liver microsomes (result in words): relatively stable
CYP 3A4; testosterone 100 µM, compound 3 at 12.5 µM
  Substrate Activity % ±S.D.: 109 ±13%
CYP 3A4; testosterone 100 µM, compound 3 at 25 µM
  Substrate Activity % ±S.D.: 97 ±18%
CYP 3A4; testosterone 100 µM, compound 3 at 50 µM
  Substrate Activity % ±S.D.: 112 ±15%
CYP 3A4; triazolam 200 µM, compound 3 at 12.5 µM
  Substrate Activity % ±S.D.: 124 ±23%
CYP 3A4; triazolam 200 µM, compound 3 at 25 µM
  Substrate Activity % ±S.D.: 98 ±7%
CYP 3A4; triazolam 200 µM, compound 3 at 50 µM
  Substrate Activity % ±S.D.: 100 ±8%
CYP 2D6; compound 3 at 12.5 µM
  Substrate Activity % ±S.D.: 86 ±7%
CYP 2D6; compound 3 at 25 µM
  Substrate Activity % ±S.D.: 87 ±17%
CYP 2D6; compound 3 at 50 µM
  Substrate Activity % ±S.D.: 87 ±13%
CYP 2D6; pooled human liver microsomes, dextromethorphan as substrate
  inhibition or activation of CYP 2D6 (result in words): neither a significant inhibitor nor an activator
